# Square brackets hold non-standard residues; d marks the D form. Peptide text beside a SMILES is read from it. * marks the point of attachment. NMeF = CN[C@@H](Cc1ccccc1)C(=O)O; NMeV = CN[C@H](C(=O)O)C(C)C; X1 = C#CCCCC[C@H](C)C(=O)*; X2 = C#CCCC/C=C(\C)C(=O)*
# Assays:
# Assay type in all cases: functional, organism-based
# [1] = tested on: Trypanosoma cruzi; test: Antiparasitic activity against Trypanosoma cruzi Tulahuen C4 infected african green monkey Vero cells expressing beta-galctosidase after 5 days; conditions: 120 h
# Summary of the method: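 Parasite is a transgenic β-galactosidase-expressing Trypanosoma cruzi, Tulahuen strain clone C4; assay run as in earlier work.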
# [2] = tested on: Plasmodium falciparum; test: Antimalarial activity against chloroquine-resistant Plasmodium falciparum Indochina W2 infected human erythrocytes assessed as uptake of PicoGreen after 48 hrs; conditions: Indochina W2, 48 h
# [3] = tested on: Leishmania donovani; test: Antileishmanial activity against Leishmania donovani LD-1S/MHOM/SD/00-1S amastigotes after 72 hrs by PicoGreen fluorescence assay
# Summary of the method: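 Axenic amastigotes of WHO reference strain LD-1S/MHOM/SD/00-strain 1S; assay run as in earlier work.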
SMILES,IC50 [1],IC50 [2],IC50 [3]
C#CCCCC[C@H](C)C(=O)N(C)[C@H](C(=O)N(C)[C@H](C(=O)N(C)[C@H](C(=O)N(C)[C@@H](Cc1ccccc1)C(N)=O)C(C)C)C(C)C)C(C)C [DRAGONAMIDE A] (X1-[NMeV][NMeV][NMeV][NMeF]-NH2),> 10 µM,> 10 µM,6.5 µM
C#CCCC/C=C(\C)C(=O)N(C)[C@H](C(=O)N(C)[C@H](C(=O)N(C)[C@H](C(=O)N(C)[C@@H](Cc1ccccc1)C(N)=O)C(C)C)C(C)C)C(C)C [DRAGONAMIDE E] (X2-[NMeV][NMeV][NMeV][NMeF]-NH2),> 10 µM,> 10 µM,5.1 µM
CC1CS(=O)(=O)CCN1/N=C/c1ccc([N+](=O)[O-])o1 (centres undefined) [NIFURTIMOX],13.5 µM,–,–
C[C@@H]1[C@H](O)[C@@H](C)/C=C/C=C/C=C/C=C/C=C/C=C/C=C/[C@H](O[C@@H]2O[C@H](C)[C@@H](O)[C@H](N)[C@@H]2O)C[C@@H]2O[C@](O)(C[C@@H](O)C[C@@H](O)[C@H](O)CC[C@@H](O)C[C@@H](O)CC(=O)O[C@H]1C)C[C@H](O)[C@H]2C(=O)O [AMPHOTERICIN B],–,–,0.1 µM
C/C(=C\C=C\C[C@H](C)C(Cl)(Cl)Cl)C(=O)N[C@H](c1nccs1)C(C)C [HERBAMIDE B],> 10 µM,> 10 µM,5.9 µM
C#CCCCC[C@H](C)C(=O)N(C)[C@H](C(=O)N(C)[C@H](C(=O)N(C)[C@H](C(=O)N(C)[C@H](C(N)=O)C(C)C)C(C)C)C(C)C)C(C)C [DRAGONAMIDE B] (X1-[NMeV][NMeV][NMeV][NMeV]-NH2),> 10 µM,> 10 µM,> 10 µM
